# Data: ChEMBL document CHEMBL1127022, “Transformation of monoamine oxidase-B primary amine substrates into time-dependent inhibitors. Tertiary amine homologues of primary amine substrates” (J Med Chem, 1993)
# How the values were obtained:
# [1] = molecular target: T1, Amine oxidase [flavin-containing] B (Bos taurus, UniProt P56560); test: Inactivation kinetic constant Monoamine oxidase-B from Bovine liver; conditions: cattle
# T1 sequence (P56560 whole entry): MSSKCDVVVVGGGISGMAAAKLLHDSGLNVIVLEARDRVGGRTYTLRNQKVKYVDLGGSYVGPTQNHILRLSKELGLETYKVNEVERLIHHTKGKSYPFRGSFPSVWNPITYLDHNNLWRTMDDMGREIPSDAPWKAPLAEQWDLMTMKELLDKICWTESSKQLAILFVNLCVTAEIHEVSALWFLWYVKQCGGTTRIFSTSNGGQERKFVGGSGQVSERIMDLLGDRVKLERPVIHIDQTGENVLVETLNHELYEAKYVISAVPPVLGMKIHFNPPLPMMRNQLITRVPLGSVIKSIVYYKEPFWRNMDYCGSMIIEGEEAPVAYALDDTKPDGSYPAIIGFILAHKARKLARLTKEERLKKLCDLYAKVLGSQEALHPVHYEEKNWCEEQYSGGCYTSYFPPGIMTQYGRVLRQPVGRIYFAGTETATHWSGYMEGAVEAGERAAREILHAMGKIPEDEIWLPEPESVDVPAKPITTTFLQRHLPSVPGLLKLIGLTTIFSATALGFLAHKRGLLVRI
# Procedure, shortened: (§1)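 Bovine liver MAO-B was added to inhibitor at various concentrations in 100 mM potassium phosphate, pH 7.40, with 2.0 mM β-mercaptoethanol or glutathione, at 25 °C. Aliquots taken over time were assayed with 0.5 mM cinnamylamine in 100 mM Tris, pH 9.0, and corrected against a no-inhibitor control. Ki and kinact came from Kitz–Wilson analysis.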
# [2] = molecular target: T1, Amine oxidase [flavin-containing] B; test: Inhibition of Monoamine oxidase-B from Bovine liver; procedure, shortened: as §1
# [3] = molecular target: T1, Amine oxidase [flavin-containing] B; test: Catalysis activity was calculated for Monoamine oxidase-B from Bovine liver; conditions: cattle
# Procedure, shortened: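 Purified bovine liver MAO-B, with the test amine as substrate. Km and kcat were obtained by following the rate of hydrogen peroxide formation.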
Compound,kinact [1] [s⁻¹],Ki [2] [mM],k cat [3] [s⁻¹]
CCCNCCc1ccccc1,0.0767,4,
CCCCCN(C)C,0.000267,2.1,
CN(C)CCCc1ccccc1,0.00717,0.38,0.21
CN(C)CCC(=O)c1ccccc1,0.0288,0.35,
CN(C)CCCCc1ccccc1,4.83e-05,10,
CN(C)CCc1ccccc1,0.128,7.1,1.4
